Assay results from the RNAGym collection of RNA variant scans (doi:10.1002/anie.201605470).

B1: Osa-1-4 twister ribozyme (parent)
chain: CCGCCUAACACUGCCAAUGCCGGUCCCAAGCCCGGAUAAAAGUGGAGGGGGCGG

Variants of: B1
Assay: self-cleavage, relative activity (ratio to wild type); higher = more cleavage; co-transcriptional
Summary of the method: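 A DNA template was synthesised for a 54-nucleotide twister ribozyme from Oryza sativa, with 97 % wild-type base and 1 % of each other base at each of the 48 positions downstream of the cleavage site. The ribozyme cleaved itself co-transcriptionally during 2 h of in vitro transcription at 37 °C. Reverse transcription with a template-switching oligonucleotide, PCR amplification and deep sequencing followed, and cleavage status came from reads with or without upstream sequence. Relative activity is the fraction cleaved normalised to wild type.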

Variant	self-cleavage
CCGCCUAACACUGCCAAUGCCGGUCCCAAGCCCGGCUAAAAGUGGAGGGGGCGC [A36C G54C]	0.19
CCGCCUAACACUGCCAAUGCCGGUCCCAAGCCCGGCUAAAAGUGGAGGGGGCGU [A36C G54U]	0.55
CCGCCUAACACUGCCAAUGCCGGUCCCAAGCCCGGCUAAAAGUGGAGGGGGCGA [A36C G54A]	0.27
CCGCCUAACACUGCCAAUGCCGAUCCCAAGCCCGGCUAAAAGUGGAGGGGGCGG [A36C G23A]	0.09
CCGCCUAACACUGCCAAUGCCGUUCCCAAGCCCGGCUAAAAGUGGAGGGGGCGG [A36C G23U]	0.05
CCGCCUAACACUGCCAAUGCCGCUCCCAAGCCCGGCUAAAAGUGGAGGGGGCGG [A36C G23C]	0.03
CCGCCUAACACUGCCAAUGCCGGUCCCAAGCCCGACUAAAAGUGGAGGGGGCGG [A36C G35A]	0.94
CCGCCUAACACUGCCAAUGCCGGUCCCAAGCCCGUCUAAAAGUGGAGGGGGCGG [A36C G35U]	0.95
CCGCCUAACACUGCCAAUGCCGGUCCCAAGCCCGCCUAAAAGUGGAGGGGGCGG [A36C G35C]	0.75
CCGCCUAACACUGCCAAUGCCGGUCCCAAGCCCGGCUAAAAGUGGAGUGGGCGG [A36C G48U]	0.04
CCGCCUAACACUGCCAAUGCCGGUCCCAAGCCCGGCUAAAAGUGGAGAGGGCGG [A36C G48A]	0.05
CCGCCUAACACUGCCAAUGCCGGUCCCAAGCCCGGCUAAAAGUGGAGCGGGCGG [A36C G48C]	0.05
CCGCCUAACACUGCCAAGGCCGGUCCCAAGCCCGGCUAAAAGUGGAGGGGGCGG [A36C U18G]	0.87
CCGCCUAACACUGCCAAAGCCGGUCCCAAGCCCGGCUAAAAGUGGAGGGGGCGG [A36C U18A]	0.55
CCGCCUAACACUGCCAACGCCGGUCCCAAGCCCGGCUAAAAGUGGAGGGGGCGG [A36C U18C]	0.67
CCGCCUAACACUGCCAAUGCCGGUCCUAAGCCCGGCUAAAAGUGGAGGGGGCGG [A36C C27U]	0.09
CCGCCUAACACUGCCAAUGCCGGUCCGAAGCCCGGCUAAAAGUGGAGGGGGCGG [A36C C27G]	0.05
CCGCCUAACACUGCCAAUGCCGGUCCAAAGCCCGGCUAAAAGUGGAGGGGGCGG [A36C C27A]	0.07
CCGCCUAACACUGCCAAUGCCGGUCCCAAGCCCGGCUAAAAGAGGAGGGGGCGG [A36C U43A]	0.15
CCGCCUAACACUGCCAAUGCCGGUCCCAAGCCCGGCUAAAAGGGGAGGGGGCGG [A36C U43G]	0.11
CCGCCUAACACUGCCAAUGCCGGUCCCAAGCCCGGCUAAAAGCGGAGGGGGCGG [A36C U43C]	0.13
CCGCCUAACACUGCCAAUGCCGGUCCCAAGCCCGGCAAAAAGUGGAGGGGGCGG [A36C U37A]	0.53
CCGCCUAACACUGCCAAUGCCGGUCCCAAGCCCGGCGAAAAGUGGAGGGGGCGG [A36C U37G]	0.93
CCGCCUAACACUGCCAAUGCCGGUCCCAAGCCCGGCCAAAAGUGGAGGGGGCGG [A36C U37C]	0.98
CCGCCUAGCACUGCCAAUGCCGGUCCCAAGCCCGGGUAAAAGUGGAGGGGGCGG [A36G A8G]	0.66

Variant	self-cleavage
CCGCCUAUCACUGCCAAUGCCGGUCCCAAGCCCGGGUAAAAGUGGAGGGGGCGG [A36G A8U]	0.53
CCGCCUACCACUGCCAAUGCCGGUCCCAAGCCCGGGUAAAAGUGGAGGGGGCGG [A36G A8C]	0.1
CCGCCUAACACUGCCAAUGCCGGUCCCAAGCCCGGGUAAGAGUGGAGGGGGCGG [A36G A40G]	0.95
CCGCCUAACACUGCCAAUGCCGGUCCCAAGCCCGGGUAAUAGUGGAGGGGGCGG [A36G A40U]	0.96
CCGCCUAACACUGCCAAUGCCGGUCCCAAGCCCGGGUAACAGUGGAGGGGGCGG [A36G A40C]	0.1
CCGCCUAACACUGCCAAUGCCGGUCCCAAGCCCGGCUAAAAGUGGAGGGGGCCG [A36C G53C]	0.06
CCGCCUAACACUGCCAAUGCCGGUCCCAAGCCCGGCUAAAAGUGGAGGGGGCUG [A36C G53U]	0.13
CCGCCUAACACUGCCAAUGCCGGUCCCAAGCCCGGCUAAAAGUGGAGGGGGCAG [A36C G53A]	0.19
CCGCCUAACACUGCCAAUGCCGGUCCCAAGCCCGGCUAAAAGUGGAGGCGGCGG [A36C G49C]	0.06
CCGCCUAACACUGCCAAUGCCGGUCCCAAGCCCGGCUAAAAGUGGAGGAGGCGG [A36C G49A]	0.06
CCGCCUAACACUGCCAAUGCCGGUCCCAAGCCCGGCUAAAAGUGGAGGUGGCGG [A36C G49U]	0.06
CCGCCUAACACUGCCAAUGCCGGUCCCAAGCCCCGCUAAAAGUGGAGGGGGCGG [A36C G34C]	0.39
CCGCCUAACACUGCCAAUGCCGGUCCCAAGCCCAGCUAAAAGUGGAGGGGGCGG [A36C G34A]	0.88
CCGCCUAACACUGCCAAUGCCGGUCCCAAGCCCUGCUAAAAGUGGAGGGGGCGG [A36C G34U]	0.75
CCGCCUAACACUGCCAAUGCCGGUCCCAAGCCCGGCUAAAAGUGGAGGGGUCGG [A36C G51U]	0.11
CCGCCUAACACUGCCAAUGCCGGUCCCAAGCCCGGCUAAAAGUGGAGGGGCCGG [A36C G51C]	0.07
CCGCCUAACACUGCCAAUGCCGGUCCCAAGCCCGGCUAAAAGUGGAGGGGACGG [A36C G51A]	0.28
CCGCCUAACACUGCCAAUGCCGGUCCCAAACCCGGCUAAAAGUGGAGGGGGCGG [A36C G30A]	0.02
CCGCCUAACACUGCCAAUGCCGGUCCCAACCCCGGCUAAAAGUGGAGGGGGCGG [A36C G30C]	0.05
CCGCCUAACACUGCCAAUGCCGGUCCCAAUCCCGGCUAAAAGUGGAGGGGGCGG [A36C G30U]	0.03
CCGCCUAACACUGCCAAUGCCGGCCCCAAGCCCGGCUAAAAGUGGAGGGGGCGG [A36C U24C]	0.07
CCGCCUAACACUGCCAAUGCCGGACCCAAGCCCGGCUAAAAGUGGAGGGGGCGG [A36C U24A]	0.06
CCGCCUAACACUGCCAAUGCCGGGCCCAAGCCCGGCUAAAAGUGGAGGGGGCGG [A36C U24G]	0.03
CCGCCUAACACUGCCAAUGCCUGUCCCAAGCCCGGCUAAAAGUGGAGGGGGCGG [A36C G22U]	0.35
CCGCCUAACACUGCCAAUGCCCGUCCCAAGCCCGGCUAAAAGUGGAGGGGGCGG [A36C G22C]	0.08

Variant	self-cleavage
CCGCCUAACACUGCCAAUGCCAGUCCCAAGCCCGGCUAAAAGUGGAGGGGGCGG [A36C G22A]	0.6
CCGCCUAACACUGCCAAUGCCGGUCCCAAGCCCGGCUAAAAGUGUAGGGGGCGG [A36C G45U]	0.05
CCGCCUAACACUGCCAAUGCCGGUCCCAAGCCCGGCUAAAAGUGAAGGGGGCGG [A36C G45A]	0.07
CCGCCUAACACUGCCAAUGCCGGUCCCAAGCCCGGCUAAAAGUGCAGGGGGCGG [A36C G45C]	0.04
CCGCCUAACACUGCCAAUGCCGGUCCCAAGCCCGGGUACAAGUGGAGGGGGCGG [A36G A39C]	1.05
CCGCCUAACACUGCCAAUGCCGGUCCCAAGCCCGGGUAGAAGUGGAGGGGGCGG [A36G A39G]	1.01
CCGCCUAACACUGCCAAUGCCGGUCCCAAGCCCGGGUAUAAGUGGAGGGGGCGG [A36G A39U]	0.97
CCGCCUAACACUGCCAAUGCCGGUCCCAAGCCCGGGUAAAAGUGGAGGGGGCGG [A36G]	1.03
CCGCCUAACACUGCCAAUGCCGGUCCCAAGCCCGGCUAAAAAUGGAGGGGGCGG [A36C G42A]	0.1
CCGCCUAACACUGCCAAUGCCGGUCCCAAGCCCGGCUAAAAUUGGAGGGGGCGG [A36C G42U]	0.04
CCGCCUAACACUGCCAAUGCCGGUCCCAAGCCCGGCUAAAACUGGAGGGGGCGG [A36C G42C]	0.08
CCGCCUAACACUGCCAAUGCCGGUCCCAAGCACGGCUAAAAGUGGAGGGGGCGG [A36C C32A]	0.06
CCGCCUAACACUGCCAAUGCCGGUCCCAAGCGCGGCUAAAAGUGGAGGGGGCGG [A36C C32G]	0.06
CCGCCUAACACUGCCAAUGCCGGUCCCAAGCUCGGCUAAAAGUGGAGGGGGCGG [A36C C32U]	0.07
CCGCCUAACACUGCCAAUUCCGGUCCCAAGCCCGGCUAAAAGUGGAGGGGGCGG [A36C G19U]	0.82
CCGCCUAACACUGCCAAUCCCGGUCCCAAGCCCGGCUAAAAGUGGAGGGGGCGG [A36C G19C]	0.56
CCGCCUAACACUGCCAAUACCGGUCCCAAGCCCGGCUAAAAGUGGAGGGGGCGG [A36C G19A]	0.76
CCGCCUAACACUGCCAAUGCCGGUCCCAAGGCCGGCUAAAAGUGGAGGGGGCGG [A36C C31G]	0.04
CCGCCUAACACUGCCAAUGCCGGUCCCAAGUCCGGCUAAAAGUGGAGGGGGCGG [A36C C31U]	0.1
CCGCCUAACACUGCCAAUGCCGGUCCCAAGACCGGCUAAAAGUGGAGGGGGCGG [A36C C31A]	0.03
CCGCCUGACACUGCCAAUGCCGGUCCCAAGCCCGGGUAAAAGUGGAGGGGGCGG [A36G A7G]	0.5
CCGCCUCACACUGCCAAUGCCGGUCCCAAGCCCGGGUAAAAGUGGAGGGGGCGG [A36G A7C]	0.05
CCGCCUUACACUGCCAAUGCCGGUCCCAAGCCCGGGUAAAAGUGGAGGGGGCGG [A36G A7U]	0.1
CCGCCUAACACUGCCAAUGCCGGUCCCAAGCCCGGGUUAAAGUGGAGGGGGCGG [A36G A38U]	1.01
CCGCCUAACACUGCCAAUGCCGGUCCCAAGCCCGGGUCAAAGUGGAGGGGGCGG [A36G A38C]	1.07

Variant	self-cleavage
CCGCCUAACACUGCCAAUGCCGGUCCCAAGCCCGGGUGAAAGUGGAGGGGGCGG [A36G A38G]	0.99
CCGCCUAACACUGCCAAUGCCGGUCCCAAGCCCGGCUAAAAGUAGAGGGGGCGG [A36C G44A]	0.16
CCGCCUAACACUGCCAAUGCCGGUCCCAAGCCCGGCUAAAAGUUGAGGGGGCGG [A36C G44U]	0.37
CCGCCUAACACUGCCAAUGCCGGUCCCAAGCCCGGCUAAAAGUCGAGGGGGCGG [A36C G44C]	0.58
CCGCCUAACACUCCCAAUGCCGGUCCCAAGCCCGGCUAAAAGUGGAGGGGGCGG [A36C G13C]	0.03
CCGCCUAACACUUCCAAUGCCGGUCCCAAGCCCGGCUAAAAGUGGAGGGGGCGG [A36C G13U]	0.02
CCGCCUAACACUACCAAUGCCGGUCCCAAGCCCGGCUAAAAGUGGAGGGGGCGG [A36C G13A]	0.04
CCGCCUAACACUGCCAAUGCCGGUCCCAAGCCGGGCUAAAAGUGGAGGGGGCGG [A36C C33G]	0.04
CCGCCUAACACUGCCAAUGCCGGUCCCAAGCCAGGCUAAAAGUGGAGGGGGCGG [A36C C33A]	0.06
CCGCCUAACACUGCCAAUGCCGGUCCCAAGCCUGGCUAAAAGUGGAGGGGGCGG [A36C C33U]	0.13
CCGCCUAACACUGCCAAUGCCGGUCCCAAGCCCGGCUAAAAGUGGAGGGUGCGG [A36C G50U]	0.37
CCGCCUAACACUGCCAAUGCCGGUCCCAAGCCCGGCUAAAAGUGGAGGGAGCGG [A36C G50A]	0.77
CCGCCUAACACUGCCAAUGCCGGUCCCAAGCCCGGCUAAAAGUGGAGGGCGCGG [A36C G50C]	0.22
CCGCCUAACACCGCCAAUGCCGGUCCCAAGCCCGGCUAAAAGUGGAGGGGGCGG [A36C U12C]	0.08
CCGCCUAACACAGCCAAUGCCGGUCCCAAGCCCGGCUAAAAGUGGAGGGGGCGG [A36C U12A]	0.13
CCGCCUAACACGGCCAAUGCCGGUCCCAAGCCCGGCUAAAAGUGGAGGGGGCGG [A36C U12G]	0.13
CCGCCUAACACUGCCAAUGCCGGUCCCAAGCCCGGCUAAAAGUGGAGGGGGAGG [A36C C52A]	0.37
CCGCCUAACACUGCCAAUGCCGGUCCCAAGCCCGGCUAAAAGUGGAGGGGGGGG [A36C C52G]	0.51
CCGCCUAACACUGCCAAUGCCGGUCCCAAGCCCGGCUAAAAGUGGAGGGGGUGG [A36C C52U]	0.82
CCGCCUAACACUGCCAAUGCCGGUCCCAAGCCCGGCUAAAAGUGGAUGGGGCGG [A36C G47U]	0.07
CCGCCUAACACUGCCAAUGCCGGUCCCAAGCCCGGCUAAAAGUGGACGGGGCGG [A36C G47C]	0.06
CCGCCUAACACUGCCAAUGCCGGUCCCAAGCCCGGCUAAAAGUGGAAGGGGCGG [A36C G47A]	0.07
